VIM-2 inhibitor: VIM-2 metallo-beta-lactamase inhibitors, primary screen, biochemical, epi-absorbance readout, Pseudomonas aeruginosa enzyme. inhibition, % at 5.6 µM. AID 1527, 2009. 0.89% of 290,000 active. purified VIM-2, nitrocefin hydrolysis, epi-absorbance fluorescence;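 active = inhibition above the mean of all tested compounds plus 3 SD, cutoff set per screening run, cut at about 7.5% in these data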;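 also: red hydrolysis product quenches plate fluorescence so inhibitors raise well fluorescence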
CHT block: inhibitors of human choline transporter CHT; B-score at 10 µM; High affinity choline transporter 1 (Homo sapiens), Q9GZV3; CHT-expressing cells, membrane potential dye, choline response; hits give low values; AID 488975, 2010; 0.86% of 310,000 active;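 active = B-score over 3 SD under the library average, and starting fluorescence ratio not unusually high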;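 also: choline stimulus applied at its EC90 after an EC20 pre-addition; B-score computed on integrated fluorescence ratio after choline addition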
Target sequence (Q9GZV3 whole entry, looked up): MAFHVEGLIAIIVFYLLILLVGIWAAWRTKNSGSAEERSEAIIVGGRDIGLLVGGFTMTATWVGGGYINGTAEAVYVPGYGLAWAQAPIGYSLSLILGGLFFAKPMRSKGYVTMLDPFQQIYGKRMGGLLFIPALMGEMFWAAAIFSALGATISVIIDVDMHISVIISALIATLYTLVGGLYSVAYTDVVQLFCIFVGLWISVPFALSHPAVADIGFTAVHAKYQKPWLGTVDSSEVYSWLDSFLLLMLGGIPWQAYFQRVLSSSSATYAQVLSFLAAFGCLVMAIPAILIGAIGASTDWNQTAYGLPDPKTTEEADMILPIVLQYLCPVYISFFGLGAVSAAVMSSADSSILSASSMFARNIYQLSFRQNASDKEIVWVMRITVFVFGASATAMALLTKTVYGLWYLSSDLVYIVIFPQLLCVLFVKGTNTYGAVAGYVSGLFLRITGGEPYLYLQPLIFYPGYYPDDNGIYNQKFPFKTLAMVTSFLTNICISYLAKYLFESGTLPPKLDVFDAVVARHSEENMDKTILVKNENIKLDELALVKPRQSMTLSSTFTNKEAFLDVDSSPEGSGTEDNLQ
TMEM16A act: TMEM16A chloride channel activators or potentiators, primary screen, cell-based, HTS. Anoctamin-1 (Mus musculus), Q8BHY3. HEK293 TMEM16A/YFP-H148Q/I152L, iodide quench fluorescence; hits give low values. B-score at 10 µM. 0.3% of 340,000 active. AID 623877, 2012;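 active = fluorescence-ratio B-score plate-corrected deviation score at least 3 library SD below zero, with starting fluorescence score within 5 deviations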;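 also: channel opened by trigger with iodide after compound preincubation; score built on the fluorescence ratio of max minus min over baseline; more negative score means more quench and so TMEM16A activation or potentiation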
IMP-1 inhibitor: IMP-1 metallo-beta-lactamase inhibitors, primary screen, biochemical, epi-absorbance readout, Pseudomonas aeruginosa enzyme; inhibition, % at 5.6 µM; purified IMP-1, nitrocefin hydrolysis, epi-absorbance fluorescence; metallo-beta-lactamase IMP-1 (Pseudomonas aeruginosa); AID 1556, 2009; 0.45% of 290,000 active;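 active = inhibition above the mean plus 3 SD of all compounds in the same screening run, cut at about 4.5% in these data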
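Assay system: purified IMP-1; Quantity: IMP-1 0.2 nM before substrate addition; Medium: HEPES buffer pH 7.1 with ZnSO4 and Brij 35; Incubation: 15 min enzyme–compound preincubation, then 25 min nitrocefin reaction, 25 °C; Signal: fluorescence quenching readout, ex 480/em 530 nm; Controls: DMSO with and without IMP-1; Repeats: singlicate testing.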
ANO1 block: TMEM16A chloride channel inhibitors, primary screen, cell-based, HTS | Anoctamin-1 (Mus musculus), Q8BHY3 | HEK293 TMEM16A/YFP iodide influx fluorescence, ionomycin | normalized B-score (activity score, 25-100; higher = stronger inhibition) at 10 µM | 1.2% of 310,000 active;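 active = ratio plate-corrected score three or more library SD toward inhibition, starting fluorescence score within five deviations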;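 also: score derived from kinetic fluorescence span divided by baseline fluorescence per well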
CHT PAM: CHT positive allosteric modulators, primary screen, cell-based, membrane potential dye, choline EC20 | High affinity choline transporter 1 (Homo sapiens), Q9GZV3 | CHT-expressing cells; hits give high values; LV-AA mutant CHT in HEK293 cells | B-score at 10 µM | 0.49% of 310,000 active | AID 488977, 2010;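 active = initial fluorescence not abnormally high and integrated response B-score, plate-corrected, over 3 SD above library mean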
A number is an active result. Only some compounds are listed: those with a hit (about 3.4% of all), similar ones and a draw of the others.

`Oc1ccc(O)c(/C(=N/Nc2ccccc2)c2ccccc2)c1` gave VIM-2 inhibitor inactive, CHT block inactive, IMP-1 inhibitor inactive, ANO1 block inactive and CHT PAM inactive.
Screening CNc1ccc(Br)cc(C(=O)/C=C/c2cccc(OC)c2OC)c1=O returned VIM-2 inhibitor inactive, CHT block inactive, TMEM16A act inactive, IMP-1 inhibitor 6.5, ANO1 block inactive and CHT PAM inactive.
For CC(C)CN1C(=S)SC(C)(C)C1n1oc(=O)n(-c2ccc(Cl)cc2)c1=O (stereo unspecified) the results were VIM-2 inhibitor inactive, CHT block inactive, TMEM16A act inactive, IMP-1 inhibitor inactive, ANO1 block 100 and CHT PAM inactive.
For CCC1=C(OC(=O)N(CC)CC)N2C(=O)OC(=NCCOC)[C@]2(Cc2ccccc2)[C@H]2C1=CC[C@H]1C(=O)N(CC(=O)OC)C(=O)[C@H]12 the results were CHT block inactive, TMEM16A act inactive, ANO1 block 25 and CHT PAM inactive.
Screening CCc1nnc2c(NCCc3ccccc3)nc3ccccc3n12 returned VIM-2 inhibitor 8.5, CHT block inactive, TMEM16A act inactive, IMP-1 inhibitor inactive, ANO1 block inactive and CHT PAM inactive.
O=C(CCCCCNC(=O)N1CCn2c1nc1ccccc12)NCc1ccccc1Cl was read as VIM-2 inhibitor inactive, CHT block inactive, TMEM16A act inactive, IMP-1 inhibitor inactive, ANO1 block inactive and CHT PAM inactive.
`CCOc1ccc(/C=C/C(=O)c2cc(Br)ccc(=O)c2O)cc1` gave VIM-2 inhibitor inactive, CHT block inactive, TMEM16A act inactive, IMP-1 inhibitor inactive, ANO1 block inactive and CHT PAM inactive.
`Cn1nc(C(=O)NNC(=O)Cc2ccc(S(=O)(=O)N3CCOCC3)s2)c2ccccc2c1=O` gave TMEM16A act inactive.
Screening Cc1ccc(NC(=O)CCCN2C(=O)/C(=C/C=C/c3ccccc3)SC2=S)cc1 returned VIM-2 inhibitor inactive, CHT block inactive, TMEM16A act inactive, IMP-1 inhibitor 7.2, ANO1 block inactive and CHT PAM inactive.
For CC(=O)Nc1ccc(C(=O)COC(=O)C2CC2C)c(F)c1 (stereo unspecified) the results were TMEM16A act inactive.
`Cc1cccc(-n2c(CNC(=O)c3cccc([N+](=O)[O-])c3C)n[nH]c2=S)c1` gave VIM-2 inhibitor 8.8, CHT block inactive, TMEM16A act inactive, IMP-1 inhibitor inactive, ANO1 block inactive and CHT PAM inactive.
`Cc1ccc(/C=C/S(=O)(=O)NCCC(=O)NCc2ccc(F)cc2)cc1` gave TMEM16A act -42.
For COc1ccccc1C(=O)NNC(=S)NC(=O)c1cc(OC)c(OC)c(OC)c1 the results were VIM-2 inhibitor inactive, CHT block inactive, TMEM16A act inactive, IMP-1 inhibitor inactive, ANO1 block inactive and CHT PAM inactive.
O=C(COc1ccccc1)NCC(=O)N1CCCC(C(F)(F)F)C1 (stereo unspecified) was read as TMEM16A act inactive.
Screening O=C(OCC(=O)N1CCCC1=O)c1nc(Cl)c(Cl)c(Cl)c1Cl returned VIM-2 inhibitor inactive, CHT block -5, TMEM16A act inactive, IMP-1 inhibitor inactive, ANO1 block inactive and CHT PAM inactive.
For Nc1cc2c(cc1Cl)-c1ccccc1C2=NO the results were TMEM16A act inactive.
`CCCS(=O)(=O)N1CCN(Cc2ccncc2)CC1` gave VIM-2 inhibitor inactive, CHT block inactive, IMP-1 inhibitor 5.1, ANO1 block inactive and CHT PAM inactive.
CCOc1ccc(C(C)NC(=S)NC2CCCCC2)cc1OCC (stereo unspecified) was read as VIM-2 inhibitor inactive, CHT block inactive, TMEM16A act inactive, IMP-1 inhibitor inactive, ANO1 block inactive and CHT PAM inactive.
Screening Cc1ccc(NC(=O)CSc2nn(-c3ccc(Cl)cc3)c(=S)s2)cc1S(=O)(=O)N(C)C returned VIM-2 inhibitor inactive, CHT block inactive, TMEM16A act inactive, IMP-1 inhibitor inactive, ANO1 block 100 and CHT PAM inactive.
C=CCn1c(C)cc(-c2csc(NCC)n2)c1C was read as VIM-2 inhibitor inactive, CHT block inactive, TMEM16A act -5.4, IMP-1 inhibitor inactive, ANO1 block inactive and CHT PAM inactive.
Screening N#C/C(=C\c1ccc(O)c(O)c1)C(=O)Nc1ccccc1 returned CHT block inactive, TMEM16A act -5.2, ANO1 block inactive and CHT PAM inactive.
For CC(C)S(=O)(=O)N1CCCC(C(=O)c2cccc(Cl)c2)C1 (stereo unspecified) the results were VIM-2 inhibitor inactive, CHT block inactive, TMEM16A act inactive, IMP-1 inhibitor 40, ANO1 block inactive and CHT PAM inactive.
O=C(OCc1ccccc1)N(CCCCN(CCCNCc1ccccc1)C(=O)OCc1ccccc1)CCCNCc1ccccc1 was read as TMEM16A act -5.4.
Screening CN(C)c1ccc(/C=C/C(=O)c2ccc(O)cc2)cc1 returned TMEM16A act inactive.
`CC(C)Oc1ccc(C(=O)OCC(=O)c2ccc[nH]2)cc1` gave TMEM16A act inactive.
`CN(C)C(CNC(=O)CCCN1C(=O)c2cccc3cccc(c23)C1=O)c1ccccc1` (stereo unspecified) gave VIM-2 inhibitor 9.2, CHT block inactive, TMEM16A act inactive, IMP-1 inhibitor inactive, ANO1 block inactive and CHT PAM inactive.
Screening Cc1ccc(C(=O)O)cc1-c1ccc(/C=C2\SC(=O)N(CC(=O)Nc3ccccc3)C2=O)o1 returned VIM-2 inhibitor inactive, CHT block inactive, TMEM16A act inactive, IMP-1 inhibitor inactive, ANO1 block inactive and CHT PAM inactive.
`CCOC(=O)N1CCN(c2ccc(C(=O)c3cccc(F)c3)cc2)CC1` gave VIM-2 inhibitor inactive, CHT block inactive, TMEM16A act inactive, IMP-1 inhibitor inactive, ANO1 block 25 and CHT PAM inactive.
For COc1ccc(C(=O)OCC(=O)c2ccc[nH]2)c(OC)c1 the results were TMEM16A act inactive.
Screening CCOc1cc(C(=O)OC(C(=O)NC(=O)NC)c2ccccc2)ccc1OCC(=O)N1CCOCC1 (stereo unspecified) returned TMEM16A act inactive.
